Tests used:
Assay type in all cases: functional, cell-based
[1] = Cytotoxicity against human PC3M cells after 24 hrs by MTT assay; settings: PC-3M
Summary of the method: (§1)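 Human cancer lines from ATCC, seeded at 3000 cells per well and exposed 24 h later to a range of concentrations for 24 h. MTT was then added, plates were incubated a further 24 h, and viability was read as absorbance at 570 nm. IC50 values were calculated from the readings.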

A549 = test: Cytotoxicity against human A549 cells after 24 hrs by MTT assay; settings: A549, 24 h; summary of the method: as §1
Bel-7402 = test: Cytotoxicity against human Bel7402 cells after 24 hrs by MTT assay; settings: Bel-7402, 24 h; summary of the method: as §1
HCT-8 = test: Cytotoxicity against human HCT8 cells after 24 hrs by MTT assay; settings: HCT-8, 24 h; summary of the method: as §1

Compound | IC50 [1] | IC50 (A549) | IC50 (Bel-7402) | IC50 (HCT-8)
CC(=O)O[C@H]1C[C@]2(O)C(COC(=O)C(OC(=O)CC(C)C)C(C)C)=CO[C@@H](OC(=O)CC(C)C)[C@@H]2[C@@]12CO2 (stereo partly specified) | 1.9 µM | 7.4 µM | 4 µM | 2.5 µM
CC(=O)O[C@H]1C=C2C(COC(=O)CC(C)C)=CO[C@@H](OC(=O)CC(C)C)[C@@H]2[C@@]1(O)COC(=O)c1ccccc1O [JATAMANVALTRATE I] | 3.9 µM | > 10 µM | > 10 µM | 9.7 µM
CC(=O)OC[C@]1(O)[C@H]2[C@H](OC(=O)CC(C)C)OC=C(COC(=O)CC(C)C)[C@H]2C[C@@H]1O [JATAMANVALTRATE G] | 5.6 µM | > 10 µM | 5.9 µM | > 10 µM
CC(=O)OCC1=CO[C@@H](OC(=O)CC(C)C)[C@H]2C1=C[C@H](OC(=O)CC(C)C)[C@]2(O)COC(C)=O | > 10 µM | 8.6 µM | > 10 µM | > 10 µM
CC(=O)OCC1=CO[C@@H](OC(=O)CC(C)C)[C@H]2C1=C[C@H](OC(=O)CC(C)(C)OC(C)=O)[C@]21CO1 [ACEVALTRATE] | 1.4 µM | 2.9 µM | 1.7 µM | 1 µM
CCOCC1=CO[C@@H](OC(=O)CC(C)C)[C@@H]2[C@@]3(CO3)[C@@H](OC(C)=O)C[C@]12O [JATAMANVALTRATE M] | 6.3 µM | > 10 µM | > 10 µM | > 10 µM
CC(=O)OCC1=CO[C@@H](OC(=O)CC(C)C)[C@H]2C1=C[C@H](OC(=O)CC(C)C)[C@]2(O)CO [JATAMANVALTRATE K] | 5 µM | > 10 µM | 7.1 µM | > 10 µM
CC(=O)O[C@H]1C[C@]2(O)C(COC(=O)C(OC(=O)CC(C)C)C(C)C)=CO[C@@H](OC(=O)CC(C)C)[C@@H]2[C@@]1(O)COC(=O)c1ccccc1O (stereo partly specified) [JATAMANVALTRATE D] | 3.8 µM | > 10 µM | 9.7 µM | 4.5 µM
CC(=O)O[C@H]1C[C@]2(O)C(COC(=O)C(OC(=O)CC(C)C)C(C)C)=CO[C@@H](OC(=O)CC(C)C)[C@@H]2[C@@]1(O)COC(=O)C(OC(=O)CC(C)C)C(C)C (stereo partly specified) [VALERIOTETRATE A] | 3.1 µM | > 10 µM | 9.9 µM | 8.2 µM
CC(=O)OC[C@]1(O)[C@H]2[C@H](OC(=O)CC(C)C)OC=C(COC(=O)C(OC(=O)CC(C)C)C(C)C)[C@@]2(O)C[C@@H]1O (stereo partly specified) [VALERIOTRIATE B] | 3.9 µM | > 10 µM | > 10 µM | > 10 µM
CC(=O)O[C@H]1C[C@@H]2C(COC(=O)CC(C)C)=CO[C@@H](OC(=O)CC(C)C)[C@@H]2[C@@]1(O)CO [JATAMANVALTRATE H] | 5.2 µM | > 10 µM | > 10 µM | > 10 µM
CC(=O)O[C@H]1C[C@]2(O)C(COC(=O)C(OC(=O)CC(C)C)C(C)C)=CO[C@@H](OC(=O)CC(C)C)[C@@H]2[C@@]1(O)COC(=O)CC(C)C (stereo partly specified) [JATAMANVALTRATE B] | 3.9 µM | > 10 µM | > 10 µM | 6.2 µM
CC(=O)OC[C@@]1(O)[C@@H](OC(C)=O)C[C@]2(O)C(COC(=O)C(OC(=O)CC(C)C)C(C)C)=CO[C@@H](OC(=O)CC(C)C)[C@H]12 (stereo partly specified) [JATAMANVALTRATE C] | > 10 µM | > 10 µM | > 10 µM | > 10 µM
CC(=O)O[C@H]1C[C@@H]2C(COC(=O)CC(C)C)=CO[C@@H](OC(=O)CC(C)C)[C@@H]2[C@@]12CO2 [DIDROVALTRATE] | 3.8 µM | > 10 µM | 7.5 µM | 6.6 µM
CC(=O)OC[C@]1(O)[C@H]2[C@H](OC(=O)CC(C)C)OC=C(COC(=O)CC(C)C)[C@H]2C[C@@H]1OC(C)=O [DIDROVALTRATE ACETOXY HYDRIN] | 1.6 µM | 3 µM | 4.4 µM | 2.6 µM
CC(=O)O[C@H]1C(=O)[C@@]2(C)[C@H]([C@H](OC(=O)c3ccccc3)[C@]3(O)C[C@H](OC(=O)[C@H](O)[C@@H](NC(=O)c4ccccc4)c4ccccc4)C(C)=C1C3(C)C)[C@]1(OC(C)=O)CO[C@@H]1C[C@@H]2O [PACLITAXEL] | 0.027 µM | 0.0052 µM | 0.095 µM | –
CC(=O)OCC1=CO[C@@H](OC(=O)CC(C)C)[C@H]2C1=C[C@H](OC(=O)CC(C)C)[C@]21CO1 [VALTRATE] | 1.6 µM | 3.7 µM | 6.1 µM | 1.8 µM
CC(C)CC(=O)OC(C(=O)OCC1=CO[C@@H](OC(=O)CC(C)C)[C@@H]2[C@@]3(CO3)[C@@H](O)C[C@]12O)C(C)C (stereo partly specified) [JATAMANVALTRATE L] | 3.4 µM | > 10 µM | 7.6 µM | > 10 µM
COC[C@@]1(O)[C@@H](OC(C)=O)C[C@]2(O)C(COC(=O)C(OC(=O)CC(C)C)C(C)C)=CO[C@@H](OC(=O)CC(C)C)[C@H]12 (stereo partly specified) [JATAMANVALTRATE E] | > 10 µM | > 10 µM | 8.5 µM | 9.7 µM
CC(=O)O[C@H]1C[C@]2(O)C(COC(=O)CC(C)C)=CO[C@@H](OC(=O)CC(C)C)[C@@H]2[C@@]12CO2 | 2.2 µM | 7 µM | 2.3 µM | 1.5 µM
CC(=O)O[C@H]1C[C@]2(O)C(COC(=O)C(OC(=O)CC(C)C)C(C)C)=CO[C@@H](OC(=O)CC(C)C)[C@@H]2[C@@]1(O)COC(=O)CC(C)(C)OC(C)=O (stereo partly specified) [JATAMANVALTRATE A] | 5.3 µM | > 10 µM | > 10 µM | > 10 µM
CC(=O)O[C@H]1C[C@@H]2C(COC(=O)CC(C)C)=CO[C@@H](OC(=O)CC(C)C)[C@@H]2[C@@]1(O)COC(=O)CC(C)(C)OC(C)=O [JATAMANVALTRATE F] | 4.3 µM | > 10 µM | 8.8 µM | > 10 µM
CC(=O)OCC1=CO[C@@H](OC(=O)CC(C)C)[C@H]2C1=C[C@H](O)[C@]2(O)COC(=O)CC(C)C [JATAMANVALTRATE J] | 5.8 µM | > 10 µM | > 10 µM | > 10 µM
